Laboratory results reported in publication PMC8943622 (Journal of Cerebral Blood Flow & Metabolism, 2021).
Several values for one entry are separate records, joined by “and”; a condition that tells them apart may be missing. Equal entries are not always repeated. Where two headings read alike, the source gives them in different places.

Legend:
MAGL [1] = experiment: [18F]T-401 PET after JW642 pretreatment; format: in vivo, rhesus monkey (Macaca mulatta)
MAGL [2] = target: T1, MAGL (Macaca mulatta, UniProt H9ESL3); experiment: In vivo Scatchard plot analysis of baseline [18F]T-401 PET data; set-up: species or system rhesus monkey
T1 sequence (H9ESL3 1-303): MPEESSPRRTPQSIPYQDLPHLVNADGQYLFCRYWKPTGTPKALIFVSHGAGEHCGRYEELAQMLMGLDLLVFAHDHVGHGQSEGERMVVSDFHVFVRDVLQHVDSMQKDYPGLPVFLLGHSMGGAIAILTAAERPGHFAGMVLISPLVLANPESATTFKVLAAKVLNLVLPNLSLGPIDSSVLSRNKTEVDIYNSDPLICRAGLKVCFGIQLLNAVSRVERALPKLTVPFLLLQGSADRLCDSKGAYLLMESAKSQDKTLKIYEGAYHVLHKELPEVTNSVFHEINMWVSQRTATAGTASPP
How it was run: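 Three male rhesus monkeys (5–7 kg) were given ketamine 10 mg/kg i.m., then intubated and kept on 1–2% isoflurane, with a heating pad. After a 68Ge–68Ga transmission scan, a 120 min 3D list-mode emission scan began at i.v. radioligand injection (356 ± 50 MBq, 343 ± 68 GBq/μmol). Baseline data were analysed by Scatchard plot to give KD and Bmax in representative ROIs.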

[3] = Radiometabolite analysis of [18F]T-401 in arterial plasma; format: in vivo, rhesus monkey; details: 30 min after injection; baseline and JW642 blockade
How it was run: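 Anaesthetised monkeys had 24 serial saphenous-artery samples taken over the 120 min scan. Plasma was separated at 15000 × g, 3 min, 4 °C. Samples from 2, 5, 10, 30, 60, 90 and 120 min went to HPLC (Atlantis T3, acetonitrile/H2O 40/60, 1.0 mL/min, 254 nm). Decay-corrected parent-to-total radioactivity came from peak areas. Blockade used i.v. test compound 0.01–0.3 mg/kg, 5 min before the radioligand, in one monkey.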

MAGL [4] = format: in vivo, rhesus monkey (Macaca mulatta); details: baseline; for VT mean: mean of three monkeys; for VT: M187

| EC50, plasma JW642 concentration inducing 50% occupancy of MAGL (MAGL [1]; Hill's plot of occupancy versus plasma concentration, monkey M187) | MAGL occupancy (MAGL [1]; JW642 0.01 mg/kg i.v., Lassen's plot) [%] | MAGL occupancy (MAGL [1]; JW642 0.3 mg/kg i.v., Lassen's plot, 0.3 mg/kg) | Kd (MAGL [2]; FCX) [nM] | Kd (MAGL [2]; HIP) [nM] | parent fraction in arterial plasma [3] | VT mean (MAGL [4]; CB) [mL/cm^3] | VT mean (MAGL [4]; FCX) [mL/cm^3] | VT mean (MAGL [4]; HIP) [mL/cm^3] | VT (MAGL [4]; OCC) [mL/cm^3] | VT mean (MAGL [4]; OCC) [mL/cm^3] | VT mean (MAGL [4]; Pons) [mL/cm^3] | VT (MAGL [4]; STR) [mL/cm^3] | VT mean (MAGL [4]; STR) [mL/cm^3] | VT mean (MAGL [4]; THA) [mL/cm^3] | time of peak brain uptake after injection (MAGL [4]; monkey brain) [min] | mean VT, upper end of range (MAGL [4]; printed as striatum) [mL/cm^3] | non-displaceable distribution volume (VND) (MAGL [1]; Lassen's plot, averaged x-intercept of regression lines, monkey brain) [mL/cm^3] | VND as portion of VT (MAGL [1]; pons) [%] | Structure (SMILES) |
| --- | --- | --- | --- | --- | --- | --- | --- | --- | --- | --- | --- | --- | --- | --- | --- | --- | --- | --- | --- |
| 126 ng/mL and 126.1 ng/mL | 20 | 94% and 93% | – | – | – | – | – | – | – | – | – | – | – | – | – | – | – | – | O=C(OC(C(F)(F)F)C(F)(F)F)N1CCN(Cc2cccc(Oc3ccccc3)c2)CC1 [JW642] |
| – | – | – | 4.18 | 1.09 | approximately 30% | 7.17 | 11.7 | 5.95 | 11.89 | 9.96 | 4.73 | 12.51 | 9.05 | 6.36 | 5 to 15 | 11.7 | 0.69 | 14.6 | Cc1ccnc([18F])c1-c1cccc(N2C[C@H](N3CCN(C(=O)c4nccs4)CC3)CC2=O)c1 [[^18F]T-401, (4R)-1-{3-[2-[^18F]fluoro-4-methylpyridin-3-yl]phenyl}-4-[4-(1,3-thiazol-2-ylcarbonyl)piperazin-1-yl]pyrrolidin-2-one] |
